In ChEMBL document CHEMBL1806465, “Synthesis and biological evaluation of 4-nitro-substituted 1,3-diaryltriazenes as a novel class of potent antitumor agents” (Eur J Med Chem, 2011):
The source made the active and inactive calls. The calls are words filed in the database; no cut-off is given here.

Key:
SW-620 = experiment: Cytotoxicity against human SW620 cells after 72 hrs by MTT assay; type: functional, cell-based; conditions: SW-620, 72 h
Method in brief: (§1)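 MTT assay: 3000 cells/well seeded, compound added next day, each concentration in quadruplicate, 72 h at 37 °C; medium replaced with 20 µg MTT/well for 4 h, formazan dissolved in DMSO, OD 545 nm. […] Fibroblasts: normal skin fibroblasts from donor, DMEM/10% FBS, used at 32 and 36 population doublings.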

HeLa [1] = experiment: Cell cycle arrest in human HeLa cells assessed as accumulation at G2/M phase at 21 uM after 48 hrs by propidium iodide staining -based flow cytometry (reference value: 9.9 %); type: functional
Method in brief: (§2)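 HeLa seeded at 100 000 cells/well, treated next day with 0.78, 7 or 21 µM for 24, 48 or 72 h. Adherent plus floating cells collected, PBS-washed, fixed overnight in 70% ethanol at −20 °C, RNase A 30 µg/ml 1 h RT, propidium iodide 16.7 µg/ml 30 min dark; DNA content by flow cytometry, phase percentages including subG1 reported.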

[2] = Cytotoxicity against human Fibroblast cells after 72 hrs by MTT assay; type: cell-based; method in brief: as §1
HeLa [3] = experiment: Cell cycle arrest in human HeLa cells assessed as accumulation at G2/M phase at 0.78 uM after 48 hrs by propidium iodide staining -based flow cytometry (reference value: 9.9 %); type: functional; method in brief: as §2
HeLa [4] = experiment: Cell cycle arrest in human HeLa cells assessed as accumulation at subG1 phase at 21 uM after 48 hrs by propidium iodide staining -based flow cytometry (reference value: 8.5 %); type: functional; method in brief: as §2
HeLa [5] = experiment: Induction of reactive oxygen species generation in human HeLa cells at 7 uM after 6 hrs by FACS analysis; type: functional, cell-based
Method in brief: (§3)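 Logarithmically growing HeLa cells were preloaded with 10 µM CM-H2DCFDA for 1 h. They were then exposed to 7, 20 or 40 µM for 8 h, or to 7 µM for 2, 4 or 6 h. Cells were trypsinized, fixed in cold 80% methanol, resuspended in PBS and read for fluorescence by flow cytometry. The positive control was 0.01% H2O2 for 30 min.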

HeLa [6] = experiment: Induction of CHOP expression in human HeLa cells at 7 uM up to 8 hrs by Western blot analysis; type: functional, cell-based
Method in brief: (§4)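 Log-phase HeLa exposed to a concentration series for 48 h, or to 7 µM over a time course. Extracts resolved on 10% SDS gels, blotted to nitrocellulose, blocked 5% milk; anti-CHOP 1:1000 in 5% BSA overnight at 4 °C, HRP secondary 1:5000 2 h RT, ECL detection; ERK2 reprobe as loading control.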

HeLa [7] = experiment: Cell cycle arrest in human HeLa cells assessed as accumulation at G0/G1 phase at 7 uM after 48 hrs by propidium iodide staining -based flow cytometry (reference value: 63.8 %); type: functional; method in brief: as §2
HeLa [8] = experiment: Cell cycle arrest in human HeLa cells assessed as accumulation at S phase at 0.78 uM after 72 hrs by propidium iodide staining -based flow cytometry (reference value: 23.5 %); type: functional; method in brief: as §2
HeLa [9] = experiment: Cell cycle arrest in human HeLa cells assessed as accumulation at subG1 phase after 24 to 72 hrs by propidium iodide staining -based flow cytometry; type: functional; method in brief: as §2
HeLa [10] = experiment: Cell cycle arrest in human HeLa cells assessed as accumulation at subG1 phase at 0.78 uM after 24 hrs by propidium iodide staining -based flow cytometry (reference value: 9.4 %); type: functional; method in brief: as §2
HEp-2 = experiment: Cytotoxicity against human Hep2 cells after 72 hrs by MTT assay; type: functional, cell-based; conditions: HEp-2, 72 h; method in brief: as §1
HeLa [11] = experiment: Induction of apoptotis in human HeLa cells assessed as cleavage of procaspase 9 at 7 uM after 48 hrs by Western blot analysis; type: functional, cell-based
Method in brief: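 HeLa cells were treated for 48 h at 7 µM and analysed by Western blot (10% SDS gels, nitrocellulose, HRP secondary, ECL, ERK2 loading control) for cleavage of apoptotic proteins. Antibodies: anti-PARP 1:4000; anti-caspase-3 and anti-caspase-8 1:1000; rabbit polyclonal anti-caspase-9 1:1000.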

HeLa [12] = experiment: Induction of Grp78 expression in human HeLa cells at 7 uM up to 8 hrs by Western blot analysis; type: functional, cell-based
Method in brief: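 Logarithmically growing HeLa cells were exposed to varying concentrations for 48 h, or to 7 µM for varying times. Cell extracts were run on 10% SDS gels and transferred to nitrocellulose. Membranes were blocked in 5% milk and probed with anti-Grp78 (1:1000, overnight, 4 °C), then an HRP secondary (1:5000, 2 h, RT). Detection was by ECL, with ERK2 reprobing as the loading control.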

[13] = Cytotoxicity against cisplatin-resistant human CA3ST cells after 72 hrs by MTT assay; type: functional, cell-based; method in brief: as §1
[14] = Stability of the compound in DMSO after 26.25 hrs by LC/MS/MS analysis in presence of 10% FBS; type: physicochemical; conditions: cattle, DMSO with 10% FBS; read-out: Stability
HeLa [15] = experiment: Cell cycle arrest in human HeLa cells assessed as accumulation at G2/M phase at 21 uM after 24 hrs by propidium iodide staining -based flow cytometry (reference value: 11.7 %); type: functional; method in brief: as §2
HeLa [16] = experiment: Induction of reactive oxygen species generation in human HeLa cells after 8 hrs by FACS analysis; type: functional, cell-based; method in brief: as §3
[17] = Therapeutic index, ratio IC50 for human RT112 cells to IC50 for normal human fibroblasts; type: cell-based, RT-112; conditions: RT112 cells versus normal human fibroblasts, read-out: Ratio IC50
Method in brief: (§5)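 IC50 values came from an MTT assay. Cells were seeded at 3000 per well and dosed the next day, with each concentration in quadruplicate. After 72 h at 37 °C, MTT (20 µg/well) was added for 4 h; formazan was dissolved in DMSO and read at 545 nm. Each experiment was done three times. Normal skin fibroblasts were used at 32 and 36 population doublings. T.I. = tumor-cell IC50 / fibroblast IC50.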

HeLa [18] = experiment: Cell cycle arrest in human HeLa cells assessed as accumulation at G0/G1 phase at 0.78 uM after 24 hrs by propidium iodide staining -based flow cytometry (reference value: 60.6 %); type: functional; method in brief: as §2
HeLa [19] = experiment: Cell cycle arrest in human HeLa cells assessed as accumulation at S phase at 7 uM after 24 hrs by propidium iodide staining -based flow cytometry (reference value: 27.7 %); type: functional; method in brief: as §2
HeLa [20] = experiment: Induction of CHOP expression in human HeLa cells at 7 uM after 16 to 48 hrs by Western blot analysis; type: functional, cell-based; method in brief: as §4
[21] = Therapeutic index, ratio IC50 for human HeLa cells to IC50 for normal human fibroblasts; type: cell-based; conditions: HeLa cells versus normal human fibroblasts, read-out: Ratio IC50; method in brief: as §5
HeLa [22] = experiment: Cell cycle arrest in human HeLa cells assessed as accumulation at S phase at 21 uM after 72 hrs by propidium iodide staining -based flow cytometry (reference value: 23.5 %); type: functional; method in brief: as §2
HeLa [23] = experiment: Cell cycle arrest in human HeLa cells assessed as accumulation at G0/G1 phase at 7 uM after 72 hrs by propidium iodide staining -based flow cytometry (reference value: 66.9 %); type: functional; method in brief: as §2
HeLa [24] = experiment: Cell cycle arrest in human HeLa cells assessed as accumulation at G2/M phase at 7 uM after 24 hrs by propidium iodide staining -based flow cytometry (reference value: 11.7 %); type: functional; method in brief: as §2
HeLa [25] = experiment: Cell cycle arrest in human HeLa cells assessed as accumulation at S phase at 0.78 uM after 48 hrs by propidium iodide staining -based flow cytometry (reference value: 26.3 %); type: functional; method in brief: as §2

Work on `CC(=O)N(/N=N/c1ccc([N+](=O)[O-])cc1Cl)c1ccc([N+](=O)[O-])cc1Cl` yielded an IC50 (SW-620) of 450 nM, an Activity (HeLa [1]) of 11.9% and an IC50 [2] of 14000 nM. For the same compound, the Activity (HeLa [3]) was 7%, the Activity (HeLa [4]) was 46.5% and the Activity (HeLa [5]) was “Active”. For the same compound, the Activity (HeLa [6]) was “inactive”, the Activity (HeLa [7]) was 76.2% and the Activity (HeLa [8]) was 32.5%. For the same compound, the Activity (HeLa [9]) was “Dose-dependent effect”, the Activity (HeLa [10]) was 8.7% and the IC50 (HEp-2) was 620 nM. The Activity (HeLa [11]) was “Active”, the Activity (HeLa [12]) was “inactive” and the IC50 [13] was 630 nM. The remaining at 26.25 h [14] was 57%, the Activity (HeLa [15]) was 10.5% and the Activity (HeLa [16]) was “Dose-dependent effect”. The selectivity ratio [17] was 0.514, the Activity (HeLa [18]) was 74.4% and the Activity (HeLa [19]) was 20.8%. The Activity (HeLa [20]) was “Active”, the selectivity ratio [21] was 0.045 and the Activity (HeLa [22]) was 12.6%. The Activity (HeLa [23]) was 77.1%, the Activity (HeLa [24]) was 10% and the Activity (HeLa [25]) was 18.5%.
